Test results as given in article PMC2266615 (The Journal of General Physiology, 2005).
Where two headings read alike, the source gives them in different places. One block for each compound: values may come before it. The star is where a group is joined. acrylodan = 6-acryloyl-2-dimethylaminonaphthalene, CN(C)c1ccc2cc(C(=O)CC*)ccc2c1

Key:
ErbB1 [1] = details: ref Li et al., 2004a; cited from earlier work
ErbB1 [2] = details: ref Li et al., 2004a, cited from earlier work; for steady-state ErbB1 autophosphorylation: times >20 min; for initial peak of ErbB1 autophosphorylation: two other cell types
[3] = extrapolated from peptide binding, [lipid]eff > 10^−2 M
ErbB1 [4] = details: membranes and solubilized form; ref Davis et al., 1988; cited from earlier work
hepatocytes = details: EGF, in the next 2–3 min, ref Nojiri and Hoek, 2000; cited from earlier work
A431 cells = details: ref Hughes et al., 1991, cited from earlier work; for intracellular [Ca2+]: EGF
calmodulin (Ca/CaM) = calmodulin (Ca/CaM) (Homo sapiens, UniProt P0DP23); experiment: Ca/CaM binding by competition with PC/PS vesicles; parameters: species or system bovine brain and human brain; details: 2:1 PC/PS LUVs, 100 mM KCl, 1 mM MOPS, pH 7.0, 100 μM EGTA + 120 μM Ca2+; trace peptide ~5 nM; centrifugation; fit of Eq. 2
Procedure, shortened: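 Trace (~5 nM) [3H]NEM-labelled test peptide mixed with 100-nm sucrose-loaded 2:1 PC/PS LUVs (total lipid 2 × 10−5 M; repeats with 3:1 PC/PS) and varied bovine or human brain CaM. Spun 100,000 g for 1 h. Percent bound from supernatant/pellet counts; KCaM from a competition equation (Eq. 2) fit.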

[5] = type: binding; details: for rate of removal from vesicles by Ca/CaM: 2 μM Ca/CaM
Procedure, shortened: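 Stopped-flow fluorescence mixing of two solutions. The second holds 0.5–7 μM CaM with 50 μM CaCl2. Both contain 100 mM KCl and 1 mM MOPS, pH 7.0. Time constants τ come from exponential fluorescence rise; the transfer rate constant is the slope of 1/τ against [CaM].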

[6] = biological target: ErbB1(645–660) peptide with a phosphorylated Thr654 (human (from the printed accession P00533)); experiment: centrifugation of vesicles
[7] = effect of added agents on binding of ErbB1; details: 2 μM sphingosine; PC/PS vesicles
ErbB1 [8] = details: cardiac fibroblasts; ref Murasawa et al., 1998; cited from earlier work
ErbB1 [9] = details: A431 cells, 5 min after EGF; ref Friedman et al., 1989; cited from earlier work
ErbB1 [10] = experiment: EGF-mediated ErbB1 autophosphorylation in Cos1 cells; type: cell-based

Compound: NCCCCNS(=O)(=O)c1ccc2ccccc2c1 [W-12]
tyrosine kinase activity of purified ErbB1 (ErbB1 [1]): do not inhibit
steady-state ErbB1 autophosphorylation (ErbB1 [2]): not the steady-state value
initial peak of ErbB1 autophosphorylation (ErbB1 [2]): inhibit the initial peak

ratio of bound/free = K[lipid]eff [3]: > 100
time bound to the plasma membrane (tethered region) [3]: > 99%
Compound: 645–660 region of ErbB1: tethered 645–660 region of ErbB1 (RRRHIVRKRTLRRLLQ; UniProt P00533 669-684, looked up, fragment)

Compound: epidermal growth factor [EGF]
ErbB1 activation (ErbB1 [4]): can activate ErbB1 both in membranes and in solubilized form
intracellular [Ca2+] (hepatocytes): 150 nM
increase of intracellular [Ca2+] (A431 cells; 30 nM EGF, ∼5 min): about fivefold
intracellular [Ca2+] (A431 cells; 5 min): 600 nM
intracellular [Ca2+] (A431 cells; by 15 min): 150 nM

Compound: NCCCCNS(=O)(=O)c1ccc2c(Cl)cccc2c1 [W-13]
tyrosine kinase activity of purified ErbB1 (ErbB1 [1]): do not inhibit
steady-state ErbB1 autophosphorylation (ErbB1 [2]): not the steady-state value
initial peak of ErbB1 autophosphorylation (ErbB1 [2]): inhibit the initial peak

Ca/CaM Association Constant (KCaM) (calmodulin (Ca/CaM)): 3e+06 M⁻¹
Compound: ErbB3(667–683): peptide corresponding to the juxtamembrane region of ErbB3 (Ac-CRGRRIQNKRAMRRYLER-NH2; not fully specified (residue 1))

Compound: acrylodan-labeled ErbB1(645–660): ErbB1(645–660) labeled with acrylodan (Ac-C(acrylodan)RRRHIVRKRTLRRLLQ-NH2; SMILES CC[C@H](C)[C@H](NC(=O)[C@H](Cc1c[nH]cn1)NC(=O)[C@H](CCCNC(=N)N)NC(=O)[C@H](CCCNC(=N)N)NC(=O)[C@H](CCCNC(=N)N)NC(=O)[C@H](CSCCC(=O)c1ccc2cc(N(C)C)ccc2c1)NC(C)=O)C(=O)N[C@H](C(=O)N[C@@H](CCCNC(=N)N)C(=O)N[C@@H](CCCCN)C(=O)N[C@@H](CCCNC(=N)N)C(=O)N[C@H](C(=O)N[C@@H](CC(C)C)C(=O)N[C@@H](CCCNC(=N)N)C(=O)N[C@@H](CCCNC(=N)N)C(=O)N[C@@H](CC(C)C)C(=O)N[C@@H](CC(C)C)C(=O)N[C@@H](CCC(N)=O)C(N)=O)[C@@H](C)O)C(C)C)
rate of removal from vesicles by Ca/CaM ([5]; 10% PS): 100 s⁻¹
rate of removal from vesicles by Ca/CaM ([5]; 15% PS): 10 s⁻¹
transfer rate constant (slope of 1/τ vs. [CaM]) ([5]; 85:15 PC/PS vesicles (15% PS)): 5e+06 M⁻¹ s⁻¹
lifetime of peptide on vesicles ([5]; 85:15 PC/PS vesicles, without Ca/CaM): ~0.3 s

fold reduction of KCaM against the unphosphorylated peptide [6]: 20 fold
Compound: calcium/calmodulin (from UniProt P0DP23 1-149) (natural protein)

ErbB1(645–660) peptide desorbed from vesicles [7]: 75%
Compound: CCCCCCCCCCCCC/C=C/[C@@H](O)[C@@H](N)CO [sphingosine]

Ca/CaM Association Constant (KCaM) (calmodulin (Ca/CaM)): 2e+07 M⁻¹
Compound: ErbB4(676–692): peptide corresponding to the juxtamembrane region of ErbB4 (Ac-CRRKSIKKKRALRRFLET-NH2; not fully specified (residue 1))

Compound: CC(=O)OCOC(=O)CN(CC(=O)OCOC(C)=O)c1ccccc1OCCOc1ccccc1N(CC(=O)OCOC(C)=O)CC(=O)OCOC(C)=O [BAPTA-AM]
angiotensin II–stimulated ErbB1 transactivation (ErbB1 [8]): inhibit

Compound: C/C=C(/C)C(=O)O[C@H]1C(C)=C2[C@H]([C@@H]1OC(=O)CCCCCCC)[C@@](C)(OC(C)=O)C[C@H](OC(=O)CCC)[C@@]1(O)[C@H]2OC(=O)[C@@]1(C)O [thapsigargin]
receptor autophosphorylation (ErbB1 [9]): inhibit receptor autophosphorylation

Ca/CaM Association Constant (KCaM) (calmodulin (Ca/CaM)): 6e+07 M⁻¹
Compound: ErbB2(676–692): peptide corresponding to the juxtamembrane region of ErbB2 (Ac-CKRRQQKIRKYTMRRLLQ-NH2; not fully specified (residue 1))

Compound: NCCCCCCNS(=O)(=O)c1cccc2c(Cl)cccc12 [W-7]
ErbB1 receptor levels (ErbB1 [10]; 20–50 μM W-7, anti-ErbB1 reprobe): did not affect receptor levels
inhibition of EGF-mediated ErbB1 tyrosine phosphorylation (ErbB1 [10]; 20–50 μM for 30 min, then 100 ng/ml EGF 10 min, Western blot 4G10): dose-dependent inhibition
angiotensin II–stimulated ErbB1 transactivation (ErbB1 [8]): inhibit
tyrosine kinase activity of purified ErbB1 (ErbB1 [1]): do not inhibit
steady-state ErbB1 autophosphorylation (ErbB1 [2]): not the steady-state value
initial peak of ErbB1 autophosphorylation (ErbB1 [2]): inhibit the initial peak
